# Source: PubChem
# HSV augment: enhancers of HSV replication in host cells, fold increase, host cell viability; 220,000 compounds, 0.005% hits; AID 1956, 2009; maximum fold increase; HSV replication augmentation in cells; in the data active means maximum fold increase above about 1.5; tested in PC3 cells
# MT stabilizer: microtubule stabilizers in HeLa cells, primary screen, imaging, high-content imaging; HeLa tubulin immunostaining HCS, 24 h; share of cells brighter than vehicle mean+2SD; % tubulin-high responders, % at 10 µM; 200,000 compounds, 0.83% hits; AID 2205, 2009;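 active means plate Z-score above 3 for both tubulin-high and condensed-nucleus cell shares, with cell loss under 80%, at 10 µM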;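 further: anti alpha tubulin signal scored within the nucleus-defined area of each cell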
# ROMK primary: ROMK potassium channel modulators, primary screen, cell-based, thallium flux, MLSMR library | ATP-sensitive inward rectifier potassium channel 1 (Homo sapiens), P48048 | Tet-inducible ROMK, thallium flux fluorescence; actives lie on both sides | B-score at 10 µM | 130,000 compounds, 2% hits | AID 1918, 2009;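 active means signal ratio slope over the read window, or its plate-corrected B-score, at least 3 SD from the plate mean, either direction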;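 further: B-score of the F/F0 ratio slope over 7 to 12 s after thallium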
# Target sequence (P48048 whole entry, looked up): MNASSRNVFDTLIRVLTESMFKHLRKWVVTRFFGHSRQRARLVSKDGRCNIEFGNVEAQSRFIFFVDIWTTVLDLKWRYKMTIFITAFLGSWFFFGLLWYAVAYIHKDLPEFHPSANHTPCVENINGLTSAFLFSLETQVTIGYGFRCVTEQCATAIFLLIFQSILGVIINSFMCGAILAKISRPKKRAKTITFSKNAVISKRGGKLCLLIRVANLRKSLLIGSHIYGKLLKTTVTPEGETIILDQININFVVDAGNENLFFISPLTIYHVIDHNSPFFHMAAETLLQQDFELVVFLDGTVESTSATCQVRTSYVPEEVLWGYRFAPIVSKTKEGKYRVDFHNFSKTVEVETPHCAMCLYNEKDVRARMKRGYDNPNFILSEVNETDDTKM
# Insulin prom inh: inhibitors of insulin promoter-driven GFP, primary screen, imaging, TRM-6 cells (human fetal islet line), eGFP reporter, cell count. reporter expression induced with tamoxifen. 130,000 compounds, 0.9% hits. inhibition, % at 2 µM. AID 1273, 2008;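 active means inhibition above the mean plus 3 SD, with well images judged a real hit on visual review, cut at about 60% in these data, passing the limit was not always enough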
# bCat nuc transl: modulators of beta-catenin nuclear translocation, primary screen, imaging, HeLa cells, immunofluorescence, high-content | 190,000 compounds, 0.3% hits | nuclear translocation activity, % at 5 µM | AID 1665, 2009;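 active means nuclear translocation activity above 50% at 5 µM, with a well cell count of 50 or more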;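 further: per-cell ratio of nuclear to cytoplasmic median beta-catenin stain intensity; plate controls were DMSO negative control for no effect and GSK-3 inhibitor IX positive control for full effect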
#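 Technique: fluorescence imaging of beta-catenin antibody stain plus DAPI / Material: human HeLa cell line / Incubation: compound treatment 24 h, 37°C, 5% CO2 / Read-out basis: % activation of per-cell nuclear versus cytoplasmic median beta-catenin signal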
# * marks the source's active call; other numbers are inactive results; i = inactive; u = inconclusive; x = no result shown. Rows were chosen to be rich in hits. Some 2.4% of all compounds tested hit in one or more screens of this group.
SMILES,HSV augment,MT stabilizer,ROMK primary,Insulin prom inh,bCat nuc transl
COc1cccc(-c2nnc(NC(=O)c3cccc(F)c3)o2)c1,i,x,x,x,0
Cc1ccc(-n2c(O)c(/C=C3/C(c4ccccc4)=Nc4ccccc43)c(=O)[nH]c2=O)cc1,i,18*,x,x,0
CCCc1nc2c(=O)n(C)c(=O)nc-2n(C)n1,i,20*,x,x,3
Cn1c(=O)c([N+](=O)[O-])c(NCCCn2ccnc2)c2ccccc21,i,x,x,x,-2
COc1ccc(-n2c(SCCC#N)nnc2-c2cc(Cl)ccc2OC)cc1Cl,i,63,0.34,x,x
CN1CCc2c(sc3c2c(=O)n(-c2ccccc2)c2n[nH]c(=S)n32)C1,i,4,x,17,0
Cc1cccc(NC(=S)N/N=C/c2c[nH]c3ccccc23)c1,i,14*,0.77,-45,x
O=C(/C=C/c1cn(-c2ccccc2)nc1-c1cccnc1)N1CCCC1,i,4,-0.16,-17,-1
NS(=O)(=O)c1ccc(NC(=O)C2Cc3ccccc3C(=O)O2)cc1 (stereo unspecified),i,4,1,71*,1
CCNc1nc(Oc2ccc(=O)[nH]n2)nc(N2CCOCC2)n1,i,3,1.6,75*,x
CCOC(=O)c1c(NC(=O)CN2CCN(C)CC2)sc(C(=O)Nc2ccccc2)c1C,i,36*,-2.2,-35,-1
CCOc1ccc(N(CC(=O)Nc2ccccc2C(=O)N2CCOCC2)S(=O)(=O)c2ccc(F)cc2)cc1,i,3,0.11,-3,-3
COc1ccc(C(=O)ON=C2CCN(c3ccc([N+](=O)[O-])cc3)CC2)cc1,i,2,x,x,0
CCCCC(=O)Nc1ccccc1C(=O)N1CCOCC1,i,2,-0.32,71*,-2
Cc1nc(-c2ccccc2)sc1-c1nc(-c2ccncc2)ncc1S(=O)(=O)c1ccccc1,x,8,1.3,x,-3
CCCCCCn1c(CN2CCC(C)CC2)nc2c1c(=O)n(C)c(=O)n2C,i,4,x,29,-1
Cc1[nH][nH]c(=O)c1C(c1c(C)[nH][nH]c1=O)c1cn(Cc2cccc3ccccc23)c2ccccc12,i,23,-2.7*,x,13
CCc1cc(-c2n[nH]c(C)c2-c2nc3ccccc3n2C)c(O)cc1O,i,14*,-1.2,x,21
CCCCC(c1nnnn1C1CCCC1)N1CCN(C2CCCC2)CC1 (stereo unspecified),i,5,-3.2*,-79,-1
O=C1C(Cl)=C(Nc2ccccc2O)C(=O)N1CCc1ccccc1,i,5,0.17,-37,-1
COc1cc(C(=O)NC(=S)N(CCc2ccccc2)CCc2ccccc2)cc(OC)c1OC,i,3,3.3*,-209,1
O=C(Cc1ccccc1)N[C@@H](Cc1ccccc1)C(=O)O,i,3,x,x,-3
CN(C)CCCN=C(NO)c1ccc(Cl)cc1Cl,i,x,0.17,x,0
O=C(CCc1ccccc1)NC(c1cccs1)c1cc(Cl)c2cccnc2c1O (stereo unspecified),i,10*,0.057,-115,0
O=c1c(C=NCCN2CCNCC2)c(-c2ccccc2)[nH]n1-c1ccc([N+](=O)[O-])cc1,i,1,-1.8,x,1
SMILES,HSV augment,MT stabilizer,ROMK primary,Insulin prom inh,bCat nuc transl
O=C(C1CN(S(=O)(=O)c2ccccc2)CCN1S(=O)(=O)c1ccccc1)N1CCCCCC1 (stereo unspecified),i,2,-0.99,100*,0
O=C(Nc1ccc(Oc2cccnc2)cc1)c1ccccc1F,i,2,x,3,1
Cc1ccc(-c2nnc(-c3cc(C)on3)o2)cc1,i,x,0.057,x,-1
Cc1cccc2cc3c(N)c(C(=O)N4CCc5ccccc54)sc3nc12,i,12*,-0.14,-233,12
C/C(=N\NC(=O)CC1N=C(Cc2ccccc2)NNC1=O)c1ccc(Cl)cc1Cl (stereo unspecified),i,22*,x,15,1
CCOC(=O)c1ccc(NC(=O)c2ccc(C)c(S(=O)(=O)N3CCOCC3)c2)cc1,i,2,-0.036,-17,x
c1ccc2c(c1)[nH]c1c(N3CCCC3)ncnc12,i,2,-1.9,x,-4
COc1ccc(NC(=O)C2CCCN(S(=O)(=O)c3cccnc3)C2)c(OC)c1 (stereo unspecified),i,3,x,x,x
COc1ccccc1NC(=O)c1csc(-n2nc(C)cc2C(F)(F)F)n1,i,6,0.89,-82,x
O=C(COc1cccc2cccnc12)N/N=C1\SCC(=O)N1CCc1ccccc1,i,2,-0.41,x,-1
CCn1cc(C2=NC(C)CO2)c2ccccc21 (stereo unspecified),i,1,-0.44,84*,x
CC(C)OCCCn1c(=N)c(C(N)=S)cc2c(=O)n3ccccc3nc21,i,5,-2.3,x,-1
CCCCOc1ccc(Nc2cc(Cl)ccc2C(=O)O)cn1,i,x,3.1*,x,0
O=C1NC(=S)S/C1=C\c1coc2ccccc2c1=O,i,2,-4.6*,23,0
Cc1cnc(C(=O)Nc2ccc(F)cc2)cn1,i,2,x,14,x
CCOCCCNS(=O)(=O)c1ccc(NC(=O)Cc2c(F)cccc2Cl)cc1,i,4,0.0041,x,2
O=C(CN1CCC(O)(c2ccc3c(c2)OCO3)CC1)OC1CCCCC1,i,2,x,-27,0
Nc1ncc(Br)cc1N=Cc1ccccc1,u,5,x,76*,1
COc1ccc(CNC(=O)/C=C/C(=O)O)cc1OC,i,3,0.0015,x,-5
O=S(=O)(c1ccc(Cl)cc1)n1c(Cc2ccccc2)nc2ccccc21,i,6,-0.34,41,-1
O=c1[nH]c2cc3c(cc2cc1CN(Cc1ccco1)C(=S)NCC1CCCO1)OCCO3 (stereo unspecified),i,22*,-0.85,x,18
O=C1CSC(c2cn(-c3ccccc3)nc2-c2cc3ccccc3o2)N1Cc1ccccc1 (stereo unspecified),x,2,0.21,-21,x
Cc1noc(NS(=O)(=O)c2ccc(NC(=O)Nc3ccc(Cl)c(Cl)c3)cc2)c1C,i,4,2.3,75*,2
CCCCOc1ccccc1NC(=O)Cn1c(-c2nonc2N)nc2ccccc21,i,27*,x,x,0
CC(=NCCc1c(C)[nH]c2ccc(OC(F)(F)F)cc12)C1=C(O)CC(c2ccccc2)CC1=O (stereo unspecified),i,13*,0.052,33,2
SMILES,HSV augment,MT stabilizer,ROMK primary,Insulin prom inh,bCat nuc transl
O=C(CCc1ccc(Oc2cc([N+](=O)[O-])cc([N+](=O)[O-])c2)cc1)N1CCCCC1,i,2,x,x,2
COc1ccc(NC(=O)c2c(N)no[n+]2[O-])cc1,i,7,0.44,67,4
COc1ccc(-c2nc(-c3ccccc3)nc(N3CCN(C)CC3)c2C#N)cc1,i,28,x,-12,x
C#CCSc1nc2ccccc2n1C(=O)c1ccc(S(=O)(=O)N2CCCCC2)cc1,i,3,-0.72,76*,3
CC(=O)Nc1c(C(=O)C2CC2)oc2ccccc12,i,3,x,44,x
O=C(/C=C/c1ccco1)NC(=S)Nc1nc(-c2ccc(Cl)cc2)cs1,i,12*,x,x,-2
Cc1cc(C)n(NC(=S)NC2CCCC2)c(=O)c1C#N,i,x,x,x,1
Cc1ccc(/C=C2\CCC3=C2OC(N)=C(C#N)C3c2ccc(C)cc2)cc1 (stereo unspecified),u,12,-4.9*,x,-1
